proKLK7 act: proKLK7 (human) activation, primary screen | purified proKLK7, EDANS-DABCYL substrate fluorescence; 100% is mature enzyme control, 0% vehicle | P49862 | AID 652039 | actives 0.9% (n = 370,000) | activation, % at 7 µM;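 active means activation above the mean of all tested compounds plus 3 SD, computed per campaign excluding outliers beyond control limits, cut at about 13% in these data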
Target sequence (P49862 whole entry, looked up): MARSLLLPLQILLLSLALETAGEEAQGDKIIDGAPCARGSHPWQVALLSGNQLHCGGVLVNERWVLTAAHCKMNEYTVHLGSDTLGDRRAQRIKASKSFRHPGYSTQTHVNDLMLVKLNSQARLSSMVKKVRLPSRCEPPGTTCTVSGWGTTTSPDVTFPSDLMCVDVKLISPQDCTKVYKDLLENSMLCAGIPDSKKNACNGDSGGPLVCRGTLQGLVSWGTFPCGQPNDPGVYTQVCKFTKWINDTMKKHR
Neddyl block: inhibitors of human cullin neddylation | P61081+Q13564 | TR-FRET cullin neddylation, biochemical | calls only at 25 µM | actives 0.58% (n = 360,000); in the data active means inhibition above about 36%
SKN-1 inh: inhibitors of C. elegans SKN-1. C. elegans VP596 Pgst-4::GFP/RFP ratio, acrylamide-induced, 24 h. inhibition, % at 21.8 µM. actives 0.49% (n = 360,000). AID 624304;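 active means interference check ratio from 0.5 to 1.5 plus GFP to RFP signal ratio inhibition reaching or exceeding a fixed threshold, cut at about 30% in these data, passing the limit was not always enough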
DDE Tn6 FP inh: DD(E)-Tn6 binding inhibition, primary FP screen | actives 0.21% (n = 370,000) | Fibrin DD(E) TRITC-Tn6 fluorescence polarization displacement | AID 720509 | inhibition, % at 8.3 µM | P02675;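 active means inhibition above a per-campaign cutoff: mean of compounds within control limits plus 3 SD, cut at about 15% in these data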;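 further: 0% = median of all compound wells on the plate and 100% = blocking peptide control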
MT1-MMP act inh: blocks activation of human MT1-MMP; P50281; HT1080 RFP-PRO-GFP cells, GFP/RFP ratio fluorescence, overnight; percent of plate control window, DMSO zero; GFP/RFP ratio change, % at 20 µM; actives 0.061% (n = 360,000); AID 651647;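 active means GFP/RFP ratio change of at least 30% with cell ATP level not reduced by more than half and red fluorescence within 50% of control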
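Assay system: HT1080 RFP-PRO-GFP cells | Dosing: 20 µM single dose, 1% DMSO | Incubation: Cells overnight before dosing, compound overnight, 37 °C, 5% CO2 | Evaluation: GFP/RFP fluorescence ratio | Control set: DMSO-only wells and HT1080 RFP-L50D-GFP cell wells as references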
DDE Tn7 FP inh: disrupts Tn7 cyclic peptide binding to fibrin D-Dimer-E complex. P02675. FP displacement of FITC-Tn7 peptide from fibrin DD(E); 0% = median of compound wells per plate. inhibition, % at 8.3 µM. actives 0.13% (n = 370,000). AID 720508;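 active means inhibition above the mean of compounds falling within the control limits plus 3 SD of them, cut at about 14% in these data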;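 further: 0% = plate median of compound wells and 100% = 10 µM Aha-Tn7 peptide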
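assay system = human clot-derived fibrin DD(E) complex | quantity = Fibrin-DD(E) at 2 µM final | timing = 10 min preincubation, 3 h with tracer, room temperature | signal = fluorescence polarization | measure = percent inhibition | benchmarks = high control wells with 10 µM unlabelled Aha-Tn7 peptide (full inhibition) | replicates = singlicate testing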
Starred values were filed as active, the others as inactive; i = inactive; / = not tested or not shown; + = active, no number. Compounds with a hit are over-represented: about 2.2% of the library has one in this group of screens.

SMILES	proKLK7 act	Neddyl block	SKN-1 inh	DDE Tn6 FP inh	MT1-MMP act inh	DDE Tn7 FP inh
CC(C)c1ccc(NC(=O)C2CCCN2S(=O)(=O)c2ccccc2F)cc1 (stereo unspecified)	0	i	4	4	6	0
Fc1ccc2cnc(-c3cccnc3)cc2c1	0	i	23	2	-2	0
CCC(CO)Nc1nc(CN2CCCCC2)nc2scc(-c3ccccc3)c12 (stereo unspecified)	0	i	9	4	-7	4
Clc1cccc(CSc2ncn(-c3ccccc3)n2)c1	0	i	49*	7	-1	6
O=C(O)c1cc(-c2ccc(/C=C3\NC(=O)N(c4ccc(Cl)cc4)C3=O)o2)ccc1Cl	0	+	8	1	-1	-2
COC(=O)c1c(NC(=S)NN2CCN(C)CC2)sc2c1CCC(C)C2 (stereo unspecified)	1	i	35*	-2	-9	4
COc1cccc2c1C(=O)c1c(O)c3c(c(O)c1C2=O)C[C@@](O)(C(=O)CO)C[C@@H]3OC1CC(N)C(O)C(C)O1 (stereo partly specified)	1	i	77	+	-20	13
Cc1c(C(=O)OC(C)C)[nH]c2c1C(=O)CCC2	0	i	0	0	0	2
CN1CCc2c(sc3c2C(=O)NC(c2ccccc2)N3)C1 (stereo unspecified)	-1	i	47*	3	-12	3
CN1C(=O)c2cccc3c(S(=O)(=O)Nc4ccccn4)ccc1c23	11	i	-17	-10	11	3
COc1cccc(CNC(=O)CCS(=O)(=O)c2ccc3c(c2)NC(=O)C(C)S3)c1 (stereo unspecified)	0	i	-1	-6	-9	0
O=C1c2ccc3c4c(ccc(c24)C(=O)N1c1ccc2ccccc2c1)CC3	0	i	35*	6	-2	-4
Cc1c(O)c2ccccc2oc1=O	0	i	-6	-6	6	-3
COc1ccc2oc(C(=O)OCC(=O)N(C)C3CCCCC3)c(C)c2c1	-3	+	10	-8	3	8
COc1ccc2oc(C(=O)OCC(=O)N(C)c3c(N)n(Cc4ccccc4)c(=O)[nH]c3=O)c(C)c2c1	2	+	2	-1	2	-4
O=C1/C(=C/N(C(=O)c2ccco2)c2ccc(Br)cc2)Sc2ccccc21	/	i	38*	/	4	/
CCOC(=O)c1ccc(Nc2nnc(C(C)(C)C)c(=O)[nH]2)cc1	0	i	37*	2	/	6
Cc1nc(NC(=O)C(C)(C)C)sc1C(=O)Cn1cc(CCCC#N)nn1	0	i	1	-2	2	4
CCN(c1ccccc1)S(=O)(=O)c1cccc(C(=O)Nc2ccc(C)cn2)c1	1	i	48*	-1	2	9
Cc1cc2ccccc2n1CCNC(=O)C(C)C	2	i	53*	-3	26	0
COc1ccc(NC(=O)C2CCCN2C(=O)NC2CCCCC2)cc1OC (stereo unspecified)	0	i	-9	4	8	3
O=C(/C=C/c1ccco1)N1CCc2ccccc21	0	i	58*	2	-6	-5
Cc1ccc(C(=O)c2ccccc2C(=O)OCC(=O)Nc2ccc(SC(F)F)cc2)cc1	-1	i	16	-5	-7	4
Cc1cccc(NC(=O)CSc2nnc([C@@H]3CCCN3C(=O)OC(C)(C)C)o2)c1C	0	i	-3	3	-1	-6
Cc1ccc(S(=O)(=O)N2CCC(C(=O)Nc3ccccc3N3CCCCC3)CC2)cc1	0	i	9	2	-2	1
O=[N+]([O-])c1ccc(/C=C/c2ccc3cccc([N+](=O)[O-])c3n2)cc1	0	i	5	0	-2	-11
Cc1sc(NC(=O)C2=COCCO2)nc1-c1ccc(Cl)cc1	0	i	39*	7	0	-9
CC1Cc2ccccc2N1C(=O)COC(=O)c1ccc(O)cc1 (stereo unspecified)	0	i	-13	0	1	12
O=C(Nc1ccccc1Cl)c1cc(C2CCCN(C(=O)OCCF)C2)on1 (stereo unspecified)	0	i	37*	2	0	13

From PubChem BioAssay
